Data from ChEMBL document CHEMBL1133045, “Enhancing the aqueous solubility of d4T-based phosphoramidate prodrugs” (Bioorg Med Chem Lett, 2000).

Key:
CCRF-CEM [1] = experiment: Compound was evaluated for the cytotoxicity against CEM cell proliferation by 50%; assay type: functional; settings: Homo sapiens
[2] = Partition coefficient (logP); assay type: physicochemical; settings: octanol/water
Outline: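 LogP measured as the 1-octanol/water partition coefficient.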

CCRF-CEM [3] = experiment: Concentration required to protect CEM cells against cytopathicity of HIV-2 by 50%; assay type: functional, cell-based; settings: Homo sapiens
CCRF-CEM [4] = experiment: Concentration required to protect CEM cells against cytopathicity of HIV-1 by 50%; assay type: functional, cell-based; settings: Homo sapiens
CCRF-CEM [5] = experiment: Concentration required to protect CEM/TK- cells against cytopathicity of HIV-2 by 50%; assay type: functional, cell-based; settings: Homo sapiens

Row | SMILES | logP [2] | EC50 (CCRF-CEM [3]) [nM] | EC50 (CCRF-CEM [4]) [nM] | EC50 (CCRF-CEM [5]) [nM] | CC50 (CCRF-CEM [1]) [nM]
1 | COC(=O)C(C)NP(=O)(OC[C@@H]1C=C[C@H](n2cc(C)c(=O)[nH]c2=O)O1)Oc1ccccc1 (stereo partly specified) | 1.04 | – | – | – | 33000
2 | COC(=O)C(N)Cc1ccc(OP(=O)(NC(C)C(=O)OC)OCC2C=CC(n3cc(C)c(=O)[nH]c3=O)O2)cc1 (stereo unspecified) | 0.09 | 10000 | 4000 | 5000 | –
3 | COC(=O)C(C)NP(=O)(OCC1C=CC(n2cc(C)c(=O)[nH]c2=O)O1)Oc1ccc(CC(NC(=O)OC(C)(C)C)C(=O)OC)cc1 (stereo unspecified) | 1.07 | 700 | 650 | 800 | 217000
4 | COCCOCCOc1ccc(OP(=O)(NC(C)C(=O)OC)OCC2C=CC(n3cc(C)c(=O)[nH]c3=O)O2)cc1 (stereo unspecified) | 0.86 | 1000 | 550 | 1200 | 47000
5 | COCCOCCOCCOc1ccc(OP(=O)(NC(C)C(=O)OC)OCC2C=CC(n3cc(C)c(=O)[nH]c3=O)O2)cc1 (stereo unspecified) | 0.86 | 1300 | 750 | 1350 | 114000

Second part, led by results:

Row | logP [2] | EC50 (CCRF-CEM [3]) [nM] | EC50 (CCRF-CEM [4]) [nM] | EC50 (CCRF-CEM [5]) [nM] | SMILES | CC50 (CCRF-CEM [1]) [nM]
6 | 0.86 | 600 | 90 | 340 | COCCOc1ccc(OP(=O)(NC(C)C(=O)OC)OCC2C=CC(n3cc(C)c(=O)[nH]c3=O)O2)cc1 (stereo unspecified) | 35000
7 | 1.1 | 250 | 200 | 400 | CCOCCOc1ccc(OP(=O)(NC(C)C(=O)OC)OCC2C=CC(n3cc(C)c(=O)[nH]c3=O)O2)cc1 (stereo unspecified) | 64000
8 | 1.09 | 53 | 57 | 47 | COC(=O)C(C)NP(=O)(OC[C@@H]1C=C[C@H](n2cc(C)c(=O)[nH]c2=O)O1)Oc1ccc(OC)cc1 (stereo partly specified) | > 100000
